Source: PubChem
Rows were chosen to be rich in hits. Some 1.5% of all compounds tested hit in one or more screens of this group.
APJ ag: agonists of human apelin receptor APJ, primary screen, CHO-K1 cells, PathHunter beta-arrestin, luminescence; P35414; 0% DMSO wells, 100% apelin; activation, % at 20 µM; hit rate 0.11% among 330,000;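 active = activation more than six SD over the plate average, tested at 20 µM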;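 also: 0% = DMSO alone and 100% = apelin-13 at 10 nM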
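assay system = CHO-K1 APJ beta-arrestin complementation cell line | input = cell density 1000 per well | dosing = compound 20 µM once, DMSO 1% | timing = compound 90 min 25 °C, reagent 1 h | measured by = luminescence from split beta-galactosidase complementation, Galacton Star/Emerald II substrate | read-out basis = APJ agonist activity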
EBI2 block: EBI2 receptor antagonists, beta-arrestin recruitment, primary screen, cell-based, luminescence, 7a,25-OHC stimulation, uHTS | G-protein coupled receptor 183 (Homo sapiens), P32249 | 7a,25-OHC stimulated | inhibition, % at 5 µM | hit rate 0.81% among 360,000 | AID 651636, 2012; in the data active = inhibition above about 38%;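 also: enzyme fragment complementation signal reports receptor beta-arrestin coupling in cells; 0% = agonist plus DMSO wells and 100% = wells without agonist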
CCR6 antag: CCR6 receptor antagonists, primary screen, cell-based, CHO-K1, luminescence, beta-arrestin, uHTS; CHO-K1 CCR6 PathHunter beta-arrestin, CCL20-stimulated; hit rate 0.49% among 340,000; AID 493098, 2011; inhibition, % at 20 µM;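 active = compounds whose inhibition of the agonist-driven luminescence signal at 20 µM reaches about 50%, limit read from the data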;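 also: cells stimulated with CCL20 at 14 nM final; plate controls were DMSO with CCL20 for no effect and DMSO without agonist for full effect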
APJ antagonist: antagonists of human apelin receptor APJ, primary screen, CHO-K1 cells, beta-arrestin complementation, luminescence. hit rate 0.32% among 330,000. AID 2521, 2010. inhibition, % at 20 µM;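 active = inhibition above about 40% at 20 µM, limit read from the data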;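 also: cells challenged with 10 nM apelin-13 agonist together with compound; plate controls were apelin-13 plus DMSO wells for no effect and DMSO wells lacking apelin-13 for full effect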
CXCR6 block: CXCR6 receptor inhibitors, primary screen, cell-based, beta-arrestin, luminescence, CHO-K1 PathHunter, 1536-well; C-X-C chemokine receptor type 6 (Homo sapiens), O00574; inhibition, % at 20 µM; hit rate 0.36% among 360,000; in the data active = inhibition above about 34%, passing the limit was not always enough;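 also: antagonist mode with CXCL16 agonist at 10 nM final; 0% = 10 nM CXCL16 with DMSO and 100% = unstimulated wells without agonist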
Target sequence (O00574 whole entry, looked up): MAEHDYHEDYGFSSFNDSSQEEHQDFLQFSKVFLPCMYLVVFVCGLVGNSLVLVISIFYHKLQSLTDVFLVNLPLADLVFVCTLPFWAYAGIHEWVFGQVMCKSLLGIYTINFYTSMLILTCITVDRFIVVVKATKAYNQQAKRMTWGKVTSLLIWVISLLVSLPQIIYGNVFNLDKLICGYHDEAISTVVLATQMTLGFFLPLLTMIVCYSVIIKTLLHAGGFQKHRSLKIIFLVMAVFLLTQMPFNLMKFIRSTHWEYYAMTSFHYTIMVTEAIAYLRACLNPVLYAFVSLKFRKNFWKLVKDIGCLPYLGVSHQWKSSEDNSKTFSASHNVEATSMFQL
APJ ag conf: agonists of human apelin receptor APJ, confirmation, cell-based, single concentration, CHO-K1, beta-arrestin, luminescence; shares compounds with APJ ag; CHO-K1 APJ PathHunter beta-arrestin; activation, % at 20 µM; hit rate 10% among 310; AID 2764, 2010;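 active = activation above 40%, taking the highest of four retests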;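 also: plate controls were DMSO wells for no effect and apelin-13 at 10 nM for full effect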
* marks the source's active call; other numbers are inactive results; . = no result given.

SMILES | APJ ag | EBI2 block | CCR6 antag | APJ antagonist | CXCR6 block | APJ ag conf
Cc1ccc2c(=O)c(CN3CCCCCC3)c(C)[nH]c2c1C | 25* | -4 | 1 | 13 | 1 | 34
CCc1ccc2nc(N(CCCN(C)C)C(=O)c3ccc(S(=O)(=O)N4CCc5ccccc5C4)cc3)sc2c1 | 60* | -3 | -9 | 6 | -1 | 33
O=C(O)C1CCC(Cn2c(SCc3cc(=O)n4cc(Cl)ccc4n3)nc3ccsc3c2=O)CC1 (stereo unspecified) | 0 | 7 | -9 | -9 | 0 | .
O=C(CNc1ccccc1)c1ccc([N+](=O)[O-])cc1 | 6 | -3 | 20 | -7 | -7 | .
CCOc1ccc(CCN2C(=S)N([C@@H](CC(C)C)CN3CCC[C@@H]3CN3C(=S)NC[C@@H]3Cc3ccccc3)C[C@@H]2Cc2ccc(O)cc2)cc1 | . | 37 | . | . | -2 | .
COc1ccc(-n2c(Cc3cccn3C)nnc2SCC(=O)Nc2ccccc2F)cc1 | -1 | 36 | 16 | -51 | -1 | .
COc1cc(S(=O)(=O)N2CCN(Cc3ccc4c(c3)OCO4)CC2)ccc1NC(C)=O | 16* | -2 | . | -5 | -2 | -4
CN(c1ccccc1)S(=O)(=O)c1cccc(NC(=O)c2cc(=O)c3ccccc3o2)c1 | 12* | -13 | -13 | -10 | 2 | 5
Clc1cccc(Cl)c1CSc1nnc(-c2ccncc2)s1 | 70* | -53 | -17 | -18 | -8 | 27
O=C(OCn1nnc2ccccc2c1=O)c1ccc(F)c(S(=O)(=O)N2CCOCC2)c1 | . | -4 | . | . | 5 | .
Cc1ccc(-c2nn(-c3ccccc3)cc2/C=N/NC(=O)c2ccc(Br)o2)cc1 | 13* | -6 | -8 | -10 | -2 | 25
N/C(=N\OC(=O)c1cc(-c2ccccc2)nc2ccccc12)c1ccc(Cl)cc1 | 16* | -6 | -16 | -16 | -12 | 20
O=C(C1CCC(CNS(=O)(=O)c2cccs2)CC1)N1CCN(c2ccc(Cl)cc2)CC1 (stereo unspecified) | 26* | -32 | -7 | -40 | -13 | 20
CCCCCN=C(N)N/N=C/c1c[nH]c2ccc(OC)cc12 | 35* | 5 | 55* | -20 | 27 | 39
CC(=O)NC(CC(=O)NNC(=O)c1cc2ccccc2cc1O)c1ccccc1 (stereo unspecified) | 30* | -3 | -26 | -102 | -14 | 14
O=C(Nc1ccc(Br)cc1)C1CCCN(C2=NS(=O)(=O)c3ccccc32)C1 (stereo unspecified) | -1 | -7 | 6 | 5 | 8 | .
COc1cccc(N2CCN(c3ncnc4c3cnn4-c3ccc(C)cc3C)CC2)c1 | 16* | -74 | -7 | -58 | -4 | 34
CCC1Oc2ccccc2N(CC(=O)NC2CCCC2)C1=O (stereo unspecified) | -5 | 3 | 24 | -4 | 8 | .
COc1ccccc1C(=O)Nc1nc(-c2ccc(S(=O)(=O)N3CCOCC3)cc2)cs1 | 45* | -37 | -7 | -32 | -23 | 4
CCC(=O)Nc1ccc2ccccc2c1 | 0 | -3 | 5 | -19 | -6 | .
COc1ccccc1CNC(=O)CSc1nc(-c2ccccc2)cn1N | -5 | 7 | 12 | 3 | 6 | .
Cc1ccc(CNC(=O)c2cc(-c3cc(C)cc(C)c3O)n[nH]2)cc1 | -1 | 34 | 8 | 2 | -4 | .
O=C(c1cc2ccccn2n1)N1CCN(c2cccc(C(F)(F)F)c2)CC1 | 0 | 11 | -15 | 0 | 6 | .
Cc1cccn2c(=O)c3cc(C(=O)NCC4CCCO4)c(=N)n(CCN4CCOCC4)c3nc12 (stereo unspecified) | 31* | -9 | -2 | -6 | 8 | -5
O=C(c1cccc(F)c1)N1CCN(c2cccc(Cl)c2)CC1 | -2 | 5 | 4 | -9 | -11 | .
